In ChEMBL document CHEMBL1149086, “Antimalarial and antitumor evaluation of novel C-10 non-acetal dimers of 10beta-(2-hydroxyethyl)deoxoartemisinin” (J Med Chem, 2004):

Tests used:
[1] = tested on: MCF7; experiment: Concentration required to achieve total growth inhibition against breast MCF-7 cancer cell line; format: functional; details: Homo sapiens
[2] = tested on: HCC 2998; experiment: inhibition against colon HCC2998 cancer cell line; format: functional; details: Homo sapiens
[3] = tested on: HCT-116; experiment: Concentration required to achieve total growth inhibition against colon HCT116 cancer cell line; format: functional; details: Homo sapiens
[4] = tested on: HCC 2998; experiment: Concentration required to achieve total growth inhibition against colon HCC2998 cancer cell line; format: functional; details: Homo sapiens
[5] = tested on: HL-60; experiment: Inhibitory concentration against HL60 cells; format: functional, cell-based; details: Homo sapiens
How it was run: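 HL60 (2.5 × 10⁴/well) or Jurkat (1 × 10⁵/well) in RPMI-1640 with 10% FBS and 1% L-glutamine, 5% CO2, 37 °C. Exposed to 10⁻¹⁰–10⁻⁴ M for 72 h, final DMSO below 0.5% v/v. [3H]-thymidine (0.5 μCi) added for the final 24 h. Incorporation counted by β-scintillation.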

[6] = tested on: KM12; experiment: Concentration of the drug required to achieve 50% cytotoxicity against colon KM12 cancer cell line; format: functional; details: Homo sapiens, read-out: LC50 (the source's name)
[7] = tested on: Jurkat; experiment: Tested for apoptosis in jurkat cells at a concentration of 0.3 uM of the compound; format: functional, Homo sapiens
How it was run: (§1)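 Jurkat cells (>98% viable, <2% background apoptosis) at 1 × 10⁶ cells/mL were exposed to 0–100 μM drug (DMSO) for 24 h at 37 °C in 5% CO₂. Nuclei were stained with 50 μM propidium iodide and 0.1% Triton-X in HBSS for 10 min at 37 °C, then scored as apoptotic by flow cytometry. Triplicate incubations in one experiment, mean ± SD; Kruskal–Wallis test versus DMSO control.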

[8] = tested on: Jurkat; experiment: Tested for apoptosis in jurkat cells at a concentration of 100 uM of the compound; format: functional, Homo sapiens; how it was run: as §1
[9] = tested on: MOLT-4; experiment: Concentration of the drug required to achieve 50% cytotoxicity against leukemia MOLT-4 cell line; format: functional; details: Homo sapiens, read-out: LC50 (the source's name)
[10] = tested on: Malme-3M; experiment: Concentration of the drug required to achieve 50% cytotoxicity against melanoma MALME-3M cell line; format: cell-based; details: human
[11] = tested on: SK-MEL-5; experiment: Concentration of the drug required to achieve 50% cytotoxicity against melanoma SK-MEL-5 cell line; format: cell-based; details: human
[12] = tested on: MCF7; experiment: Concentration of the drug required to achieve 50% cytotoxicity against breast MCF-7 cancer cell line; format: cell-based; details: human
[13] = tested on: SR; experiment: Concentration of the drug required to achieve 50% cytotoxicity against leukemia SR cell line; format: functional; details: Homo sapiens, read-out: LC50 (the source's name)
[14] = tested on: COLO 205; experiment: Concentration required to achieve total growth inhibition against colon COLO 205 cancer cell line; format: functional; details: Homo sapiens
[15] = tested on: RPMI-8226; experiment: Concentration required to achieve total growth inhibition against leukemia RPMI-8226 cell line; format: functional; details: Homo sapiens
[16] = tested on: KM12; experiment: Concentration required to achieve total growth inhibition against colon KM12 cancer cell line; format: functional; details: Homo sapiens
[17] = tested on: UACC-62; experiment: inhibition against melanoma UACC-62 cell line; format: functional; details: Homo sapiens
[18] = tested on: SK-MEL-5; experiment: inhibition against melanoma SK-MEL-5 cell line; format: functional; details: Homo sapiens
[19] = tested on: NCI/ADR-RES; experiment: Concentration of the drug required to achieve 50% cytotoxicity against breast NCI/ ADR-RES cancer cell line; format: cell-based; details: human
[20] = tested on: UACC-62; experiment: Concentration of the drug required to achieve 50% cytotoxicity against melanoma UACC-62 cell line; format: cell-based; details: human
[21] = tested on: K562; experiment: Concentration required to achieve total growth inhibition against leukemia K-562 cell line; format: functional; details: Homo sapiens
[22] = tested on: COLO 205; experiment: inhibition against colon COLO 205 cancer cell line; format: functional; details: Homo sapiens
[23] = tested on: LOX IMVI; experiment: inhibition against melanoma LOX IMVI cell line; format: functional; details: Homo sapiens
[24] = tested on: LOX IMVI; experiment: Concentration of the drug required to achieve 50% cytotoxicity against melanoma LOX IMVI cell line; format: cell-based; details: human
[25] = tested on: PC-3; experiment: inhibition against prostate PC-3 cell line; format: functional; details: Homo sapiens
[26] = tested on: HCT-15; experiment: Concentration required to achieve total growth inhibition against colon HCT-15 cancer cell line; format: functional; details: Homo sapiens
[27] = tested on: K562; experiment: inhibition against leukemia K-562 cell line; format: functional; details: Homo sapiens
[28] = tested on: SK-MEL-5; experiment: Concentration required to achieve total growth inhibition against melanoma SK-MEL-5 cell line; format: functional; details: Homo sapiens
[29] = tested on: T47D; experiment: Concentration required to achieve total growth inhibition against breast T-47D cancer cell line; format: functional; details: Homo sapiens
[30] = tested on: HL-60; experiment: Concentration required to achieve total growth inhibition against leukemia HL-60(TB) cell line; format: functional; details: Homo sapiens
[31] = tested on: COLO 205; experiment: Concentration of the drug required to achieve 50% cytotoxicity against colon COLO 205 cancer cell line; format: functional; details: Homo sapiens, read-out: LC50 (the source's name)
[32] = tested on: PC-3; experiment: Concentration of the drug required to achieve 50% cytotoxicity against prostate PC-3 cell line; format: cell-based; details: human
[33] = tested on: HCT-15; experiment: inhibition against colon HCT-15 cancer cell line; format: functional; details: Homo sapiens
[34] = tested on: MOLT-4; experiment: Concentration required to achieve total growth inhibition against leukemia MOLT-4 cell line; format: functional; details: Homo sapiens
[35] = tested on: HCT-15; experiment: Concentration of the drug required to achieve 50% cytotoxicity against colon HCT-15 cancer cell line; format: functional; details: Homo sapiens, read-out: LC50 (the source's name)
[36] = tested on: Plasmodium falciparum; experiment: In vitro antimalarial activity against Plasmodium falciparum HB3 by [3H]hypoxanthine uptake; format: functional, organism-based
[37] = tested on: MOLT-4; experiment: inhibition against leukemia MOLT-4 cell line; format: functional; details: Homo sapiens

## C[C@H]1[C@@H](CCOP(=O)(OCC[C@H]2O[C@@H]3OC4(C)CC[C@H]5[C@H](C)CC[C@@H]([C@H]2C)[C@@]35OO4)Oc2ccccc2)O[C@@H]2OC3(C)CC[C@H]4[C@H](C)CC[C@@H]1[C@@]24OO3 (single isomer, unassigned)
[1]
  TGI: > 100000 nM
[2]
  GI50: 64.8 nM
[3]
  TGI: > 100000 nM
[4]
  TGI: 2850 nM
[5]
  IC50: 241 nM
[6]
  CC50: > 100000 nM
[7]
  Activity: 7.3%
[8]
  Activity: 20.1%
[9]
  CC50: > 100000 nM
[10]
  LC50: > 100000 nM
[11]
  LC50: > 100000 nM
[12]
  LC50: > 100000 nM
[13]
  CC50: > 100000 nM
[14]
  TGI: 170 nM
[15]
  TGI: 10 nM
[16]
  TGI: 17900 nM
[17]
  GI50: 75.3 nM
[18]
  GI50: 13 nM
[19]
  LC50: > 100000 nM
[20]
  LC50: > 100000 nM
[21]
  TGI: 100000 nM
[22]
  GI50: < 10 nM
[23]
  GI50: 19.1 nM
[24]
  LC50: > 100000 nM
[25]
  GI50: < 10 nM
[26]
  TGI: > 100000 nM
[27]
  GI50: < 10 nM
[28]
  TGI: 2250 nM
[29]
  TGI: < 10000 nM
[30]
  TGI: 2230 nM
[31]
  CC50: > 100000 nM
[32]
  LC50: > 100000 nM
[33]
  GI50: < 10 nM
[34]
  TGI: 11900 nM
[35]
  CC50: > 100000 nM
[36]
  IC50: 0.18 nM
[37]
  GI50: < 10 nM
